Results from ChEMBL document CHEMBL1149276, “Inhibition of Streptococcus suis adhesion by dendritic galabiose compounds at low nanomolar concentration” (J Med Chem, 2004).
In brackets after ≈: the same amount, converted by molar mass.

What was measured:
Streptococcus suis [1] = assay: Inhibition of Streptococcus suis 836 mediated hemagglutinination of human erythrocytes; format: functional
Summary of the method: (§1)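 S. suis grown in THY broth at 37 °C without shaking. Twofold dilutions of galabiose compound were preincubated with equal volumes of bacteria for 5 min at room temperature. Then 5% sialidase-treated human erythrocytes were added. After 1 h on ice, agglutination was scored visually. MIC was taken as the lowest concentration giving complete inhibition.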

Streptococcus suis [2] = assay: Inhibition of Streptococcus suis 628 binding to pigeon ovomucoid by surface plasmon resonance assay; format: functional, organism-based
Summary of the method: (§2)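 SPR competition format. S. suis was cultured in THY broth at 37 °C without shaking. Bacteria were incubated 5 min with inhibitor dilutions in HBS-P buffer, then injected over the sensor chip. The surface was regenerated with 10 mM NaOH between injections. Data from repeated experiments were normalized 0–100 to build inhibition curves. Line 7 expresses potency relative to the monovalent reference.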

Streptococcus suis [3] = assay: Relative potency against Streptococcus suis 628 mediated hemagglutinination of human erythrocytes measured as IC50 for monovalent galobiose compound to the multivalent compound; format: functional
Summary of the method: (§3)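 Hemagglutination MIC read-out. Bacteria (THY broth, 37 °C, static) were preincubated 5 min at room temperature with twofold inhibitor dilutions. Sialidase-treated 5% human erythrocytes were added and agglutination was scored visually after 1 h on ice. Potency is expressed relative to the monovalent reference galabioside.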

Streptococcus suis [4] = assay: Relative potency against Streptococcus suis 836 mediated hemagglutinination of human erythrocytes measured as IC50 for monovalent galobiose compound to the multivalent compound; format: functional; summary of the method: as §3
Streptococcus suis [5] = assay: Inhibition of Streptococcus suis 628 mediated hemagglutinination of human erythrocytes; format: functional; summary of the method: as §1
Streptococcus suis [6] = assay: Relative potency for against treptococcus suis 628 binding to pigeon ovomucoid by surface plasmon resonance assay measured as IC50 for monovalent galobiose compound to the multivalent compound; format: functional; summary of the method: as §2
Streptococcus suis [7] = assay: Inhibition of Streptococcus suis 628 binding to pigeon ovomucoid by ELISA; format: functional, organism-based

SMILES	MIC (Streptococcus suis [1]) [µM]	IC50 (Streptococcus suis [2]) [nM]	MIC (Streptococcus suis [5]) [µM]	IC50 (Streptococcus suis [7]) [nM]	Ratio IC50 (Streptococcus suis [3])	Ratio IC50 (Streptococcus suis [4])	Ratio IC50 (Streptococcus suis [6])
O=C(CCN(CCNC(=O)CCN(CCC(=O)NCCN(CCC(=O)NCCNC(=O)COCC(=O)NCCCO[C@@H]1O[C@H](CO)[C@H](O[C@H]2O[C@H](CO)[C@H](O)[C@H](O)[C@H]2O)[C@H](O)[C@H]1O)CCC(=O)NCCNC(=O)COCC(=O)NCCCO[C@@H]1O[C@H](CO)[C@H](O[C@H]2O[C@H](CO)[C@H](O)[C@H](O)[C@H]2O)[C@H](O)[C@H]1O)CCN(CCC(=O)NCCN(CCC(=O)NCCNC(=O)COCC(=O)NCCCO[C@@H]1O[C@H](CO)[C@H](O[C@H]2O[C@H](CO)[C@H](O)[C@H](O)[C@H]2O)[C@H](O)[C@H]1O)CCC(=O)NCCNC(=O)COCC(=O)NCCCO[C@@H]1O[C@H](CO)[C@H](O[C@H]2O[C@H](CO)[C@H](O)[C@H](O)[C@H]2O)[C@H](O)[C@H]1O)CCC(=O)NCCN(CCC(=O)NCCNC(=O)COCC(=O)NCCCO[C@@H]1O[C@H](CO)[C@H](O[C@H]2O[C@H](CO)[C@H](O)[C@H](O)[C@H]2O)[C@H](O)[C@H]1O)CCC(=O)NCCNC(=O)COCC(=O)NCCCO[C@@H]1O[C@H](CO)[C@H](O[C@H]2O[C@H](CO)[C@H](O)[C@H](O)[C@H]2O)[C@H](O)[C@H]1O)CCC(=O)NCCNC(=O)COCC(=O)NCCCO[C@@H]1O[C@H](CO)[C@H](O[C@H]2O[C@H](CO)[C@H](O)[C@H](O)[C@H]2O)[C@H](O)[C@H]1O)NCCNC(=O)COCC(=O)NCCCO[C@@H]1O[C@H](CO)[C@H](O[C@H]2O[C@H](CO)[C@H](O)[C@H](O)[C@H]2O)[C@H](O)[C@H]1O	0.002 (≈ 0.0108 µg/mL)	7	0.0003 (≈ 0.00162 µg/mL)		3000	800	256
COC(=O)c1cccc(OCCNC(=O)COCC(=O)NCCCO[C@@H]2O[C@H](CO)[C@H](O[C@H]3O[C@H](CO)[C@H](O)[C@H](O)[C@H]3O)[C@H](O)[C@H]2O)c1	1.6 (≈ 1.11 µg/mL)	1800	0.9 (≈ 0.623 µg/mL)	45000			
COC(=O)c1cc(OCCNC(=O)COCC(=O)NCCCOCCOCCOCCCNC(=O)COCC(=O)NCCCO[C@@H]2O[C@H](CO)[C@H](O[C@H]3O[C@H](CO)[C@H](O)[C@H](O)[C@H]3O)[C@H](O)[C@H]2O)cc(OCCNC(=O)COCC(=O)NCCCOCCOCCOCCCNC(=O)COCC(=O)NCCCO[C@@H]2O[C@H](CO)[C@H](O[C@H]3O[C@H](CO)[C@H](O)[C@H](O)[C@H]3O)[C@H](O)[C@H]2O)c1	0.1 (≈ 0.189 µg/mL)	156	0.009 (≈ 0.017 µg/mL)		100	16	12
O=C(COCC(=O)NCCCO[C@@H]1O[C@H](CO)[C@H](O[C@H]2O[C@H](CO)[C@H](O)[C@H](O)[C@H]2O)[C@H](O)[C@H]1O)NCC#Cc1ccc(C#CCNC(=O)COCC(=O)NCCCO[C@@H]2O[C@H](CO)[C@H](O[C@H]3O[C@H](CO)[C@H](O)[C@H](O)[C@H]3O)[C@H](O)[C@H]2O)cc1	0.09 (≈ 0.106 µg/mL)	309	0.007 (≈ 0.00825 µg/mL)		128	18	6
COC(=O)c1cc(OCCNC(=O)COCC(=O)NCCCO[C@@H]2O[C@H](CO)[C@H](O[C@H]3O[C@H](CO)[C@H](O)[C@H](O)[C@H]3O)[C@H](O)[C@H]2O)cc(OCCNC(=O)COCC(=O)NCCCO[C@@H]2O[C@H](CO)[C@H](O[C@H]3O[C@H](CO)[C@H](O)[C@H](O)[C@H]3O)[C@H](O)[C@H]2O)c1	0.07 (≈ 0.0874 µg/mL)	235	0.006 (≈ 0.0075 µg/mL)		150	22	8

Further compounds by falling MIC (Streptococcus suis [1]), results first:

MIC (Streptococcus suis [1]) [µM]	IC50 (Streptococcus suis [2]) [nM]	MIC (Streptococcus suis [5]) [µM]	IC50 (Streptococcus suis [7]) [nM]	SMILES	Ratio IC50 (Streptococcus suis [3])	Ratio IC50 (Streptococcus suis [4])	Ratio IC50 (Streptococcus suis [6])
0.05 (≈ 0.059 µg/mL)	293	0.004 (≈ 0.00472 µg/mL)		O=C(COCC(=O)NCCCO[C@@H]1O[C@H](CO)[C@H](O[C@H]2O[C@H](CO)[C@H](O)[C@H](O)[C@H]2O)[C@H](O)[C@H]1O)NCC#Cc1cccc(C#CCNC(=O)COCC(=O)NCCCO[C@@H]2O[C@H](CO)[C@H](O[C@H]3O[C@H](CO)[C@H](O)[C@H](O)[C@H]3O)[C@H](O)[C@H]2O)c1	225	32	6
0.04 (≈ 0.108 µg/mL)	7	0.002 (≈ 0.00538 µg/mL)		COC(=O)c1cc(OCCNC(=O)c2cc(OCCNC(=O)COCC(=O)NCCCO[C@@H]3O[C@H](CO)[C@H](O[C@H]4O[C@H](CO)[C@H](O)[C@H](O)[C@H]4O)[C@H](O)[C@H]3O)cc(OCCNC(=O)COCC(=O)NCCCO[C@@H]3O[C@H](CO)[C@H](O[C@H]4O[C@H](CO)[C@H](O)[C@H](O)[C@H]4O)[C@H](O)[C@H]3O)c2)cc(OCCNC(=O)c2cc(OCCNC(=O)COCC(=O)NCCCO[C@@H]3O[C@H](CO)[C@H](O[C@H]4O[C@H](CO)[C@H](O)[C@H](O)[C@H]4O)[C@H](O)[C@H]3O)cc(OCCNC(=O)COCC(=O)NCCCO[C@@H]3O[C@H](CO)[C@H](O[C@H]4O[C@H](CO)[C@H](O)[C@H](O)[C@H]4O)[C@H](O)[C@H]3O)c2)c1	450	40	256
